The record followed here is PubChem BioAssay AID638 (SRMLSC, 2007).

The experiment concerns E. coli BW25113 wild type growth inhibition, OD615. As to the kind of experiment: wild-type E. coli BW25113 antibacterial activity – OD615, dose response (AID 638). In short, it runs like this: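 Assay system: E. coli BW25113 wild type; buffer or medium: Kanamycin-supplemented LB broth; signal: optical density (absorbance) at 615 nm; controls: chloramphenicol 30 µM control; doses: compound concentration series; times: bacterial exposure to compound 20 h at 37 °C; evaluation: IC50 from 4-parameter logistic, bounds fixed 0–100%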

Each structure is given as a SMILES string.

Take `COc1cc(Cc2cnc(N)nc2N)cc(OC)c1OC`: the IC50 was 0.688 µM. As for `O=S1(=O)Nc2c(ccc3cccnc23)-c2ccccc21`, the figure is 26.8 µM; as for `CC(=O)OCC1=C(C(=O)O)N2C(=O)[C@@H](NC(=O)Cc3cccs3)[C@H]2SC1`, 10.6 µM.

In the case of `CN1CCN(c2c(F)cc3c(=O)c(C(=O)O)cn4c3c2SCC4)CC1`, the IC50 was 1.1 µM.

Turning to `N#Cc1ccc(NC(=O)Nc2ccc(Cl)cc2)cc1`, the concentration for half-maximal inhibition (IC50) was 49.2 µM.

Take `CC(=O)c1c(C)n([O-])c2ccccc2[n+]1=O`: the IC50 was 19.5 µM. `CCSc1nnc(NC(=O)c2ccccn2)s1`: the IC50 is 92.8 µM. As for `COc1cccc(C(=O)Nc2nnc(-c3cccs3)o2)c1`, the figure is 79.6 µM; as for `Cc1ccsc1C(=O)Nc1nnc(-c2ccco2)o1`, 60.3 µM; as for `Oc1c(CN2CCCCC2)cc(Br)c2cccnc12`, 61.3 µM. Consider `CCC(=O)N1CCN(c2cc3c(cc2F)c(=O)c(C(=O)O)cn3CC)CC1`, for which the IC50 was 3.16 µM. Take `CCn1cc(C(=O)O)c(=O)c2cc(F)c(N3CCN(C(=O)Nc4ccccc4)CC3)cc21`: the IC50 was 2.28 µM. With `O=C(Nc1cccc(Cl)c1)Nc1nccs1`, the IC50 was 96.1 µM. For the molecule `CCn1cc(C(=O)NCc2ccc3c(c2)OCO3)c(=O)c2cc(F)c(N3CCN(C)CC3)cc21`, the IC50 was 28.2 µM. The same measure for `C=CCNc1ncnc2c1[nH]c1ccc(C)cc12`: 35.4 µM; for `CCCCOc1ccc(NC2=NC3(CCCCC3)N=C(N)N2)cc1`: 89 µM. As for `NC1C2CN(c3nc4c(cc3F)c(=O)c(C(=O)O)cn4-c3ccc(F)cc3F)CC12` (centres undefined), the 50% inhibitory concentration (IC50) was less than 0.195 µM. As to `O=C(Nc1nnc(-c2ccccc2)o1)c1ccc(Cl)cc1`, the IC50 was 102 µM. In the case of `c1ccc(-c2cccc(-c3ccccn3)n2)nc1`, the IC50 is 66.8 µM.

Consider `CO[C@@]1(NC(=O)Cc2cccs2)C(=O)N2C(C(=O)O)=C(COC(N)=O)CS[C@@H]21`, for which the IC50 is 7.91 µM.

With `CCn1cc(C(=O)Nc2nncs2)c(=O)c2cc(F)c(N3CCN(C(=O)c4ccco4)CC3)cc21`, the half-maximal inhibitory concentration (IC50) was 75.6 µM. As to `O=c1ccsn1Cc1ccccc1`, the IC50 is 23.6 µM. In the case of `CN(C)[C@@H]1C(=O)C(C(N)=O)=C(O)[C@@]2(O)C(=O)C3=C(O)c4c(O)ccc(Cl)c4[C@@H](O)[C@H]3C[C@@H]12`, the IC50 was 0.609 µM. As for `COc1c(N2CCNC(C)C2)c(F)cc2c(=O)c(C(=O)O)cn(C3CC3)c12` (centres undefined), the figure is less than 0.195 µM.

By IC50 is commonly meant the concentration needed to halve the response being measured.
